We go through 33 molecules from ChEMBL document CHEMBL2311323, “Synthesis and biological evaluation of N-alkyl-N-(4-methoxyphenyl)pyridin-2-amines as a new class of tubulin polymerization inhibitors” (Bioorg Med Chem, 2013).

A short description of assay [1]: Growth inhibition of human KBVIN cells by SRB assay. The assay is classed as functional. The method in brief: (§1)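 Sulforhodamine B staining of human tumor cell lines: A-549 lung carcinoma, KB nasopharyngeal epidermoid carcinoma, P-gp-expressing vincristine-resistant KB (KBVIN) and DU145 prostate cancer. GI50 is the molar concentration giving 50% growth inhibition, reported as mean ± SD from at least triplicate runs.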

Assay [2] deals with DU-145. The assay can be described thus: Growth inhibition of human DU145 cells by SRB assay. The assay is classed as functional. The method in brief: as §1
The test system of assay [3] is KB. The assay can be described thus: Growth inhibition of human KB cells by SRB assay. The assay is classed as functional. An outline of the steps:
as §1
In general terms: The SRB assay estimates cell density from bound dye.

For assay [4], the system named is A549. Briefly: Growth inhibition of human A549 cells by SRB assay. The class given is functional. An outline of the steps: as §1
The target in assay [5] is Tubulin (Homo sapiens) (UniProt P68371+Q9H4B7+P0DPH7+P68366+Q13509+Q71U36+P04350+Q3ZCM7+P07437+P68363+Q9BQE3+Q6PEY2+Q13885+Q9BVA1+Q9BUF5). Briefly: Inhibition of [3H]colchicine binding to tubulin (unknown origin) at 5 uM incubated for 10 mins at 37 degC. The assay is classed as protein-complex assay.
In assay [6] the target is Tubulin. Briefly: Inhibition of tubulin assembly (unknown origin) pre-incubated with compound for 15 mins before GTP addition measured after 20 mins at 30 degC post GTP addition by turbidimetry. The class given is protein-complex assay, Homo sapiens. An outline of the steps: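 Turbidity at 350 nm. Tubulin at 1.0 mg/mL (10 µM) was preincubated with varying compound concentrations for 15 min at 30 °C without GTP. Samples were chilled on ice and 0.4 mM GTP added, then moved to 0 °C cuvettes. After a rapid jump to 30 °C, assembly was followed for 20 min. IC50 is the concentration halving the turbidity increase relative to control.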

Assay [7] is described as follows: Growth inhibition of human KBVIN cells at 20 ug/mL by SRB assay. The class given is functional. The note with it: read-out: GI. An outline of the steps:
as §1

The subject of assay [8] is KB. Briefly: Growth inhibition of human KB cells at 20 ug/mL by SRB assay. The assay is classed as functional. The settings on record: read-out: GI. An outline of the steps:
as §1

The test system of assay [9] is A549. Briefly: Growth inhibition of human A549 cells at 20 ug/mL by SRB assay. The assay is classed as functional. The note with it: read-out: GI. The method in brief:
as §1

Assay [10] relates to DU-145. The assay can be described thus: Growth inhibition of human DU145 cells at 20 ug/mL by SRB assay. The assay is classed as functional. The note with it: read-out: GI. The method in brief:
as §1

Structures are written as SMILES. pIC50: −log10 of the molar value. A value given as a limit tells only on which side of the number the result lay.

As usually defined, the GI50 is the concentration that inhibits growth by half. Turning to `COC(=O)c1ccc(N(C)c2nc(Cl)ccc2[N+](=O)[O-])cc1`, the GI50 in assay [1] came out at 2870 nM; in [2], 2220 nM; in assay [3], 2890 nM; in [4], 3000 nM.
For `COc1ccc(N(C)c2nc(Cl)ccc2C(=O)OC(C)C)cc1` the same measures were 17300 nM, 17800 nM, 14500 nM and 22000 nM.
For `CNc1ccc(C(=O)OC)c(N(C)c2ccc(OC)cc2)n1`, the GI50 in [1] was determined as 920 nM; in assay [2], 1670 nM; in assay [3], 1360 nM; in assay [4], 3430 nM.
For `COCc1ccc(C(F)(F)F)nc1N(C)c1ccc(OC)cc1` the same measures were 1430 nM, 1290 nM, 1640 nM and 1200 nM.
For the molecule `COc1ccc(N(C)c2nc(Cl)ccc2C#N)cc1`, the GI50 in assay [1] amounted to 18100 nM; in [2], 20400 nM; in assay [3] it was 22100 nM; in [4], 20400 nM.
As for `CCOC(=O)c1ccc(Cl)nc1N(C)c1ccc(OC)cc1`, the GI50 came to 1430 nM in assay [1], 1430 nM in assay [2], 1800 nM in assay [3] and 1810 nM in assay [4].
One may read the inhibition as how much of the control response was suppressed. Broadly, the pIC50 is the negative decadic logarithm of the IC50, by convention in mol/L. As for `COC(=O)c1ccc(C(F)(F)F)nc1N(C)c1ccc(OC)cc1`, the GI50 in [1] amounted to 190 nM; in [2], 250 nM; in assay [3] it was 410 nM; in assay [4], 350 nM. The inhibition in [5] turned out to be 82%. Besides, the pIC50 in [6] is 5.77.
For the molecule `COc1ccc(N(C(C)=O)c2nc(Cl)ccc2[N+](=O)[O-])cc1`, the GI50 in assay [1] stood at 13900 nM; in [2], 11200 nM; in assay [3], 14300 nM; in assay [4], 11800 nM.
On to `COc1ccc(N(C)c2nc(C(F)(F)F)ccc2C(=O)OC(C)C)cc1`, for which the inhibition of growth at 20 µg/mL in assay [7], in assay [8], in assay [9] and in [10] was below 50% in each case.
Take `COc1ccc(N(C)c2nc(Cl)ccc2CO)cc1`: the concentration for 50% growth inhibition (GI50) is 2120 nM in assay [1], 1960 nM in assay [2], 2260 nM in assay [3] and 3250 nM in assay [4].
For `COc1ccc(N(c2nc(Cl)ccc2[N+](=O)[O-])C2CCCC2)cc1`, the inhibition of growth at 20 µg/mL in assay [7], in [8], in [9] and in assay [10] was below 50% each time.
In the case of `COc1ccc(N(C)c2nc(C(F)(F)F)ccc2-c2nnnn2C)cc1`, the 50% growth inhibitory concentration (GI50) in assay [1] was determined as 1260 nM; in assay [2], 1160 nM; in assay [3] it was 1470 nM; in [4], 1820 nM.
As for `CN(c1ccc(OC(F)(F)F)cc1)c1nc(Cl)ccc1[N+](=O)[O-]`, the inhibition of growth at 20 µg/mL in assay [7], in assay [8], in assay [9] and in assay [10] was below 50% throughout.
As to `COc1ccc(N(C)c2nc(Cl)ccc2C(=O)O)cc1`, the inhibition of growth at 20 µg/mL in assay [7], in assay [8], in assay [9] and in assay [10] was below 50% each time.
On to `COc1ccc(N(C)c2nc(C(F)(F)F)ccc2C#N)cc1`, for which the GI50 was determined as 7910 nM in assay [1], 10700 nM in [2], 15300 nM in assay [3] and 7210 nM in assay [4].
For `COCc1ccc(Cl)nc1N(C)c1ccc(OC)cc1`, the GI50 in assay [1] was found to be 200 nM; in [2], 250 nM; in assay [3] it was 330 nM; in assay [4], 300 nM. This molecule yielded an inhibition in [5] of 88%. Moreover, the pIC50 in assay [6] was 5.82.
Regarding `CNC(=O)c1ccc(C(F)(F)F)nc1N(C)c1ccc(OC)cc1`, the inhibition of growth at 20 µg/mL in assay [7], in [8], in [9] and in assay [10] was below 50% each time.
Turning to `COc1ccc(N(C)c2nc(Cl)ccc2[N+](=O)[O-])cc1`, the 50% growth inhibitory concentration (GI50) is 1860 nM in assay [1], 1550 nM in [2], 1780 nM in assay [3] and 2200 nM in assay [4].
With `COc1ccc(N(C)c2nc(C(F)(F)F)ccc2CO)cc1`, the 50% growth inhibitory concentration (GI50) was 1750 nM in assay [1], 1710 nM in [2], 1920 nM in assay [3] and 2130 nM in [4].
Consider `COc1ccc(N(C)c2nc(C(F)(F)F)ccc2-c2nnn[nH]2)cc1`, for which the inhibition of growth at 20 µg/mL in [7], in assay [8], in assay [9] and in assay [10] was below 50% throughout.
As for `CN(c1ccc(C#N)cc1)c1nc(Cl)ccc1[N+](=O)[O-]`, the 50% growth inhibitory concentration (GI50) turned out to be 27000 nM in assay [1], 21400 nM in assay [2], 22100 nM in assay [3] and 24000 nM in [4].
Regarding `COc1cc(N(C)c2nc(Cl)ccc2[N+](=O)[O-])cc(OC)c1OC`, the inhibition of growth at 20 µg/mL in assay [7], in assay [8], in assay [9] and in [10] was below 50% throughout.
Take `CCOC(=O)c1ccc(C(F)(F)F)nc1N(C)c1ccc(OC)cc1`: the GI50 in assay [1] is 1300 nM; in [2] it was 1300 nM; in assay [3] it was 1520 nM; in assay [4] it was 1460 nM.
Consider `COC(=O)c1ccc(OC)nc1N(C)c1ccc(OC)cc1`, for which the GI50 turned out to be 4020 nM in assay [1], 2450 nM in assay [2], 4010 nM in [3] and 3150 nM in assay [4].
For `COc1ccc(N(C)c2nc(Cl)ccc2[N+](=O)[O-])cc1OC` the same measures were 16500 nM, 15000 nM, 16000 nM and 18400 nM.
Regarding `COC(=O)c1ccc(Cl)nc1N(C)c1ccc(OC)cc1`, the GI50 in [1] turned out to be 200 nM; in assay [2], 210 nM; in assay [3] it was 260 nM; in assay [4], 230 nM. Further, the inhibition in [5] was 80%. For the same molecule, in [6], the pIC50 is 5.85.
As for `COc1ccc(N(C)c2nc(OC)ccc2[N+](=O)[O-])cc1`, the GI50 in assay [1] was 2830 nM; in assay [2], 2700 nM; in assay [3] it was 3310 nM; in assay [4], 3270 nM.
As for `C=CCN(c1ccc(OC)cc1)c1nc(Cl)ccc1[N+](=O)[O-]`, the GI50 in assay [1] amounted to 3150 nM; in assay [2] it was 2690 nM; in assay [3], 2610 nM; in assay [4], 3330 nM.
Regarding `CNc1ccc([N+](=O)[O-])c(N(C)c2ccc(OC)cc2)n1`, the 50% growth inhibitory concentration (GI50) in assay [1] was 9630 nM; in assay [2] it was 4450 nM; in assay [3] it was 4530 nM; in [4], 4500 nM.
For the molecule `COc1ccc(N(C)c2nc(C(F)(F)F)ccc2C(=O)O)cc1`, the inhibition of growth at 20 µg/mL in assay [7], in assay [8], in [9] and in [10] was below 50% throughout.
Turning to `CNC(=O)c1ccc(Cl)nc1N(C)c1ccc(OC)cc1`, the inhibition of growth at 20 µg/mL in [7], in assay [8], in [9] and in [10] was below 50% each time.
Regarding `CC(=O)O[C@H]1C(=O)[C@@]2(C)[C@H]([C@H](OC(=O)c3ccccc3)[C@]3(O)C[C@H](OC(=O)[C@H](O)[C@@H](NC(=O)c4ccccc4)c4ccccc4)C(C)=C1C3(C)C)[C@]1(OC(C)=O)CO[C@@H]1C[C@@H]2O` [PACLITAXEL], the GI50 stood at 1800 nM in [1], 6.5 nM in [2], 7.77 nM in assay [3] and 8.18 nM in assay [4].
With `COc1ccc(N(C)c2nc(C)ccc2[N+](=O)[O-])cc1`, the 50% growth inhibitory concentration (GI50) in [1] was found to be 4190 nM; in assay [2] it was 3350 nM; in [3], 2920 nM; in assay [4], 4420 nM.
